Measurements from different studies.
Lines come from different studies, so protocols differ.
Target: Tyrosine-protein kinase HCK (HCK, Homo sapiens, UniProt P08631)

| observed | method | tested at | remaining binding [%] | SMILES |
| --- | --- | --- | --- | --- |
| cell-free assay | competition with immobilised ligand | 1 µM | 100 | CS(=O)(=O)c1cc(C2(NC(=O)c3cncc4c3cnn4-c3ccc(F)cc3)CC2)ccn1 |
| binding |  | 1 µM | 100 | Cc1cnn2ncc(-c3ccnc(N(C)C)n3)c2c1 |
| binding | competition with immobilised ligand | 1 µM | 100 | COc1cnc(Nc2cccc(S(N)(=O)=O)c2)nc1N1CCN(c2ccccc2)C(=O)C1 |
| binding | competition with immobilised ligand | 1 µM | 80 | CCN1CCN(Cc2ccc(C(=O)Nc3ccc(C)c(Oc4ccc5c(c4)CC(=O)N5)c3)cc2C(F)(F)F)CC1 |
| cell-free assay | competition with immobilised ligand | 1 µM | 100 | CCS(=O)(=O)c1cc2cc(C[C@](O)(CC(C)(C)c3ccc(F)cc3C(N)=O)C(F)(F)F)[nH]c2cn1 |
| cell-free assay | competition with immobilised ligand | 5 µM | 71 | FC(F)(F)Oc1cccc(-c2cnc3ccc(-c4ccncc4)nn23)c1 |
| cell-free assay | competition with immobilised ligand | 5 µM | 100 | COc1ncc2cc3ccccc3nc2c1C#N |
| cell-free assay | competition with immobilised ligand | 1 µM | 96 | O=C(Nc1cnc(Oc2ccc(F)cc2)nc1)N1CCc2ncccc2[C@@H]1c1ccc(F)cc1 |
| binding | competition with immobilised ligand | 1 µM | 86 | C=CC(=O)N1CCC(C(=O)NCC(=O)N2CCN(c3nc(-c4cnc(N)nc4C(F)F)nc(N4CCOCC4)n3)CC2)CC1 |
| binding |  | 1 µM | 46 | CN(C)c1ncc(F)c(-c2cnn3ncccc23)n1 |
| binding | competition with immobilised ligand | 1 µM | 74 | Cc1cnc(Nc2ccc(C(=O)N3CCC(N4CCCC4)CC3)cc2)nc1-c1cc2ccccc2s1 |
| binding |  | 1 µM | 100 | CN(C)c1nccc(-c2cnn3ncccc23)n1 |
| cell-free assay | competition with immobilised ligand | 1 µM | 90 | O=C1NC(c2ccccn2)Sc2ccccc21 (stereo not drawn) |
| binding |  | 1 µM | 99 | CN(CCCC(F)(F)F)c1nccc(-c2cnn3ncccc23)n1 |
| binding | competition with immobilised ligand | 1 µM | 95 | O=C(NCCCN1CCOCC1)c1ccc(Nc2nccc(-c3cc4ccccc4s3)n2)cc1 |
| cell-free assay | competition with immobilised ligand | 1 µM | 100 | CO[C@@H](C)c1c(Nc2ccc([C@H](N(C)C(=O)C3CCS(=O)(=O)CC3)C(F)(F)F)cc2)cnc2cc(Cl)nn12 |
| binding |  | 1 µM | 100 | N[C@@H]1CCN(c2nccc(-c3cnn4ncccc34)n2)C1 |
| binding | competition with immobilised ligand | 1 µM | 100 | O=C(c1ccc(Nc2ncc(Cl)c(-c3cc4ccccc4s3)n2)cc1)N1CCC(N2CCCC2)CC1 |
| binding |  | 1 µM | 95 | C[C@H]1CCN(c2nccc(-c3cnn4ncccc34)n2)C1 |
| cell-free assay | competition with immobilised ligand | 1 µM | 95 | Cc1nc(C2CCN(C(=O)c3ccc(OC(F)(F)F)cc3N)CC2)c2ncc(N3CCN(C)CC3)cc2n1 |
| binding | competition with immobilised ligand | 1 µM | 100 | O=C(NCC1CCOCC1)c1n[nH]cc1NC(=O)c1c(F)cccc1F |
